# Results published in ChEMBL document CHEMBL4024711, “Design, synthesis and biological evaluation of novel nitric oxide-donating protoberberine derivatives as antitumor agents” (Eur J Med Chem, 2017).
# Tested on: HepG2
# Assay: Cytotoxicity against human HepG2 cells after 72 hrs by MTT assay
# Format: functional, cell-based
# Conditions: HepG2, 72 h
# How it was run: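 MTT assay. Cells were plated and grown 24 h at 37 °C, 5% CO2, then exposed to compound in medium with 0.1% DMSO for 72 h. MTT (5 mg/mL in PBS) was added for 4 h and absorbance read at 490 nm. IC50 was taken from dose-response curves; at least three independent experiments.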
row,Compound,IC50 [µM]
1,COc1ccc2cc3[n+](cc2c1OC(=O)CCCCCO[N+](=O)[O-])CCc1cc2c(cc1-3)OCO2,> 100
2,COc1ccc2cc3[n+](cc2c1OCCCCCCO[N+](=O)[O-])CCc1cc2c(cc1-3)OCO2,8.51
3,COc1ccc2cc3[n+](cc2c1OC(=O)CCCCCCCCCO[N+](=O)[O-])CCc1cc2c(cc1-3)OCO2,> 100
